Published values collected from several papers.
Lines come from different studies, so protocols differ.
BTK: Tyrosine-protein kinase BTK (BTK, Homo sapiens, UniProt Q06187)
BTK C481S: Tyrosine-protein kinase BTK (BTK, Homo sapiens, UniProt Q06187, C481S)

Compound | target | observed | mode | method | tested at | measurement | result
C[C@@H]1CN(c2cc(-c3n[nH]c4ccc(OC5(C)CC5)cc34)ncn2)C[C@H](C)O1 | BTK | cell-free assay |  | competition with immobilised ligand | 0.1 µM | remaining binding | 73%
Oc1cccc(-c2nc(N3CCOCC3)c3oc4ncccc4c3n2)c1 | BTK | enzyme activity | inhibitor |  | 10 µM | remaining activity | 82%
O=C(NCc1ncc(C(F)(F)F)cc1Cl)c1ccc2c(c1)C1(CCS(=O)(=O)CC1)[C@@H](C1CC1)N2S(=O)(=O)c1ccc(F)cc1 | BTK | cell-free assay |  | competition with immobilised ligand | 1 µM | remaining binding | 73%
Nc1nc(NC2CCCCC2)sc1C(=O)c1ccccc1 | BTK | enzyme activity | inhibitor |  | 10 µM | remaining activity | 75%
CN(C)C1CCN(CC#Cc2nn(C3CCCC3)c3nc(NCc4ccccc4)ncc23)C1 (stereo not shown) | BTK | enzyme activity | inhibitor | FRET | 1 µM | inhibition | 5%
O=C1NC(=O)c2cc(Nc3ccc(F)cc3)c(Nc3ccc(F)cc3)cc21 | BTK | cell-free assay |  |  | 0.5 µM | remaining signal | 94.3%
COc1cc(Cl)c(C(=O)N[C@@H](CN[C@H]2CC[C@@H](N)CC2)Cc2ccc(C#N)cc2)cc1-c1ccc(CN[C@H](C)c2ccc(C)cc2)o1 | BTK | enzyme activity | inhibitor |  | 1 µM | remaining activity | 114%
COc1cc(/C=C/C(=O)CC(=O)/C=C/c2ccc(O)c(OC)c2)ccc1O | BTK | enzyme activity | inhibitor |  | 1 µM | activity vs control | 90%
N#CCCc1ccc2c(c1)-c1[nH]c3ccc([N+](=O)[O-])cc3c1CC(=O)N2 | BTK | cell-free assay |  |  | 0.5 µM | remaining signal | 94.6%
CCC(=N\O)/C(C)=C/c1ccc(F)cc1 | BTK | cell-free assay |  | competition with immobilised ligand | 1 µM | remaining binding | 78%
Cc1cnc(NC2CCOCC2)nc1-n1cnc(C(=O)NC(CN)c2cc(F)cc(Cl)c2)c1 (stereo not shown) | Tyrosine-protein kinase BTK (BTK, Homo sapiens, UniProt Q06187, R28H) | enzyme activity | inhibitor | radiometric | 1 µM | remaining activity | 99%
NS(=O)(=O)c1cc(NC(=O)C2(c3ccccc3Cl)CC2)ccc1Oc1cccc(Cl)c1 | BTK | cell-free assay |  | competition with immobilised ligand | 1 µM | remaining binding | 88%
NC(=O)[C@H]1CCN(c2ncnc(N)c2F)C[C@@H]1N1CCC[C@@H](Nc2cc(Cl)cc(C(F)(F)F)c2)C1=O | BTK C481S | binding in cells |  |  |  | residence time | 16 min
Cc1cc(NC(=O)c2cccc(S(F)(F)(F)(F)F)c2)cc(-n2ccn3nc(-c4cccnc4)cc23)c1 | BTK | cell-free assay |  | competition with immobilised ligand | 1 µM | remaining binding | 83.8%
Cc1ccc(NC(=O)c2ccc(C)c(C(F)(F)F)c2)cc1C#Cc1nn(C2CCC(O)CC2)c2ncnc(N)c12 (stereo not shown) | BTK | cell-free assay |  |  | 10 µM | remaining signal | 10%
CC(=O)N1CCC(c2ccc(C(=O)NC(=N)N)cc2C(F)(F)F)CC1 | BTK | cell-free assay |  | competition with immobilised ligand | 1 µM | remaining binding | 100%
O=C(Nc1cnn(-c2csc(C(=O)NC3COC3)c2)c1)Nc1c(F)cccc1Cl | BTK | enzyme activity | inhibitor |  | 5 µM | remaining activity | 89.3%
N#CC1(c2ccccn2)CCN(Cc2cc(C(=O)N3CCCC3)c(=O)n3ccccc23)CC1 | BTK | cell-free assay |  | competition with immobilised ligand | 1 µM | remaining binding | 100%
C=CC(=O)N1CCC[C@@H]1Cn1nc(-c2ccc(Oc3ccccc3)cc2F)c2c(N)ncnc21 | BTK | enzyme activity | inhibitor |  |  | kinact | 0.0034 s⁻¹
COc1ccc(F)cc1C(=O)NCc1ccc(-c2nn([C@@H](C)C(F)(F)F)c(N)c2C(N)=O)cc1 | BTK C481S | binding |  | SPR |  | koff | 0.00013 s⁻¹
c1nc2c(Nc3ccc4c(c3)OCCO4)nc(Nc3ccc4c(c3)OCCO4)nc2[nH]1 | BTK | enzyme activity | inhibitor |  | 10 µM | activity vs control | 0.65%
COc1cc(Nc2cnc(C#N)c(O[C@H](C)CN(C)C)n2)ncc1-c1cnn(C)c1 | BTK | enzyme activity | inhibitor | radiometric | 10 µM | remaining activity | 60%
Cc1ccc(C(=O)NCc2ccsc2)cc1C#Cc1cn(C(C)C)c2ncnc(N)c12 | BTK | enzyme activity | inhibitor |  | 1 µM | activity vs control | 73%
CC(C)(C=C(C#N)C(=O)N1CCC[C@H]1Cn1nc(-c2ccc(Oc3ccccc3)cc2F)c2c(N)ncnc21)N1CCOCC1 | BTK | enzyme activity | inhibitor |  |  | kinact | 0.0048 s⁻¹
COc1ccc(COc2ccc(Cc3cnc(N)nc3N)cc2OC)cc1 | BTK | cell-free assay |  |  | 0.5 µM | remaining signal | 104%
CC(C)(C)c1nc(-c2cccc(NS(=O)(=O)c3c(F)cccc3F)c2F)c(-c2ccnc(N)n2)s1 | BTK | enzyme activity | inhibitor | radiometric | 1 µM | remaining activity | 96%
CN(C)CC#Cc1ccc(OCCCc2sc(N3CCc4cccc(C(=O)Nc5nc6ccccc6s5)c4C3)nc2C(=O)O)c(F)c1 | BTK | cell-free assay |  | competition with immobilised ligand | 1 µM | remaining binding | 96%
Cc1cc(NC(=O)c2cccc3cc(-c4cccc5[nH]nc(N)c45)ccc23)ccc1F | BTK | enzyme activity | inhibitor |  | 0.1 µM | activity vs control | 99%
